In ChEMBL document CHEMBL1795311, “Synthesis, antiproliferative activity, and mechanism of action of a series of 2-{[(2E)-3-phenylprop-2-enoyl]amino}benzamides” (Eur J Med Chem, 2011):

Experiments:
Type in all cases: functional
TK-10 = experiment: Growth inhibition of human TK10 cells after 48 hrs by SRB assay; details: TK-10, 48 h
Method in brief: (§1)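 Run by the NCI Developmental Therapeutics Program: cells in RPMI 1640 with 5% FBS and 2 mM L-glutamine, plated at 5000–40,000 cells/well and grown 24 h before dosing. Drug (DMSO stock) given at five concentrations for 48 h at 37 °C, 5% CO2. Adherent cells fixed with cold TCA, stained with 0.4% SRB and read at 515 nm. GI50, TGI and LC50 taken from the time-zero, control and treated absorbances.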

PC-3 = experiment: Growth inhibition of human PC3 cells after 48 hrs by SRB assay; details: PC-3, 48 h
Method in brief: (§2)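 NCI DTP panel cells grown in RPMI 1640 with 5% FBS and 2 mM L-glutamine, preincubated 24 h, then given five concentrations (10-fold or ½-log dilutions from DMSO stock) for 48 h at 37 °C. Cells fixed with TCA, stained with SRB, absorbance read at 515 nm, with time-zero plates as reference.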

NCI-H522 = experiment: Growth inhibition of human NCI-H522 cells after 48 hrs by SRB assay; details: NCI-H522, 48 h; method in brief: as §2
HCT-15 = experiment: Growth inhibition of human HCT15 cells after 48 hrs by SRB assay; details: HCT-15, 48 h; method in brief: as §2
HOP-62 = experiment: Growth inhibition of human HOP62 cells after 48 hrs by SRB assay; details: HOP-62, 48 h; method in brief: as §2
T47D = experiment: Growth inhibition of human T47D cells after 48 hrs by SRB assay; method in brief: as §1
K562 = experiment: Antiproliferative activity against human K562 cells at 10 uM after 48 hrs by trypan blue assay; details: K562, 48 h, read-out: GI
SF-268 = experiment: Growth inhibition of human SF268 cells after 48 hrs by SRB assay; details: SF-268, 48 h; method in brief: as §2
RPMI-8226 = experiment: Growth inhibition of human RPMI8226 cells after 48 hrs by SRB assay; details: RPMI-8226, 48 h; method in brief: as §2
SK-MEL-5 = experiment: Growth inhibition of human SK-MEL-5 cells after 48 hrs by SRB assay; details: SK-MEL-5, 48 h; method in brief: as §1
NCI-H226 = experiment: Growth inhibition of human NCI-H226 cells after 48 hrs by SRB assay; details: NCI-H226, 48 h; method in brief: as §2
A549 = experiment: Growth inhibition of human A549 cells after 48 hrs by SRB assay; details: A549, 48 h; method in brief: as §2
MDA-MB-435 = experiment: Growth inhibition of human MDA-MB-435 cells after 48 hrs by SRB assay; details: MDA-MB-435, 48 h; method in brief: as §2
HL-60 = experiment: Growth inhibition of human HL60 cells after 48 hrs by SRB assay; details: HL-60, 48 h; method in brief: as §2
IGROV-1 = experiment: Growth inhibition of human IGROV1 cells after 48 hrs by SRB assay; details: IGROV-1, 48 h; method in brief: as §2
CCRF-CEM = experiment: Growth inhibition of human CCRF-CEM cells after 48 hrs by SRB assay; method in brief: as §2
EKVX = experiment: Growth inhibition of human EKVX cells after 48 hrs by SRB assay; method in brief: as §2
NCI-H23 = experiment: Growth inhibition of human NCI-H23 cells after 48 hrs by SRB assay; details: NCI-H23, 48 h; method in brief: as §2
HT-29 = experiment: Growth inhibition of human HT-29 cells after 48 hrs by SRB assay; details: HT-29, 48 h; method in brief: as §2
BT-549 = experiment: Growth inhibition of human BT549 cells after 48 hrs by SRB assay; details: BT-549, 48 h; method in brief: as §2
M14 = experiment: Growth inhibition of human M14 cells after 48 hrs by SRB assay; details: M14, 48 h; method in brief: as §2
NCI/ADR-RES = experiment: Growth inhibition of human NCI/ADR-RES cells after 48 hrs by SRB assay; method in brief: as §2
[1] = Growth inhibition of human Hs 578T cells after 48 hrs by SRB assay; method in brief: as §2
SF-295 = experiment: Growth inhibition of human SF295 cells after 48 hrs by SRB assay; details: SF-295, 48 h; method in brief: as §2
MOLT-4 = experiment: Growth inhibition of human MOLT4 cells after 48 hrs by SRB assay; details: MOLT-4, 48 h; method in brief: as §2
786-0 = experiment: Growth inhibition of human 786-0 cells after 48 hrs by SRB assay; details: 786-0, 48 h; method in brief: as §2
MDA-MB-468 = experiment: Growth inhibition of human MDA-MB-468 cells after 48 hrs by SRB assay; details: MDA-MB-468, 48 h; method in brief: as §2
SK-OV-3 = experiment: Growth inhibition of human SKOV3 cells after 48 hrs by SRB assay; details: SK-OV-3, 48 h; method in brief: as §1
SF-539 = experiment: Growth inhibition of human SF539 cells after 48 hrs by SRB assay; details: SF-539, 48 h; method in brief: as §2

In the case of `NC(=O)c1cc(I)ccc1NC(=O)/C=C/c1ccccc1Cl`, the GI50 (TK-10) is reported as 26700 nM, the GI50 (PC-3) is reported as 832 nM and the GI50 (NCI-H522) is reported as 459 nM. For the same molecule, the GI50 (HCT-15) was 987 nM, the GI50 (HOP-62) was 2300 nM and the GI50 (T47D) was 19900 nM. It also gave an inhibition of growth at 10 µM (K562) of 74.1%, a GI50 (SF-268) of 778 nM and a GI50 (RPMI-8226) of 772 nM. It also gave a GI50 (SK-MEL-5) of 367 nM, a GI50 (NCI-H226) of 1140 nM and a GI50 (A549) of 1870 nM. It also gave a GI50 (MDA-MB-435) of 234 nM, a GI50 (HL-60) of 165 nM and a GI50 (IGROV-1) of 352 nM. For the same molecule, the GI50 (CCRF-CEM) was 484 nM, the GI50 (EKVX) was 1000 nM and the GI50 (NCI-H23) was 1390 nM. It also gave a GI50 (HT-29) of 376 nM, a GI50 (BT-549) of 816 nM and a GI50 (M14) of 698 nM. It also gave a GI50 (NCI/ADR-RES) of 719 nM, a GI50 [1] of 362 nM and a GI50 (SF-295) of 415 nM. The GI50 (MOLT-4) was 1420 nM, the GI50 (786-0) was 937 nM and the GI50 (MDA-MB-468) was 377 nM. The GI50 (SK-OV-3) was 539 nM and the GI50 (SF-539) was 444 nM.
